Assay results from ChEMBL document CHEMBL1641365, “Synthesis, in vitro and in vivo preliminary evaluation of anti-angiogenic properties of some pyrroloazaflavones” (Bioorg Med Chem, 2011).
Activity calls are given as the source filed them. The rule behind the calls is not given here.

Key:
[1] = test system: HUVEC; assay: Inhibition of growth factor-induced angiogenesis in HUVEC cells assessed as inhibition of cell migration at 10^-2 uM after 4 hrs by fluorescence microscopy; type: functional, cell-based; conditions: Homo sapiens
[2] = test system: HUVEC; assay: Induction of apoptosis in HUVEC cells assessed as proapoptotic effect after 24 hrs by TUNEL assay; type: functional, cell-based; conditions: Homo sapiens
[3] = test system: HUVEC; assay: Antiangiogenic activity against FGF2-induced HUVEC assessed as inhibition of cell proliferation at 10^-2 uM after 24 hrs; type: functional, cell-based; conditions: Homo sapiens
[4] = test system: HUVEC; assay: Growth inhibition of HUVEC cells after 20 hrs by MTT assay; type: cell-based; conditions: Homo sapiens
In short: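 Primary HUVECs, passages 2–4, were seeded at 2 × 10⁴ cells/cm². After 24 h they were exposed to a range of concentrations (10 to 10⁻⁵ µM). After 20 h, MTT (0.5 mg/mL) was read. IC50 is the concentration giving a 50% viability drop versus untreated cells; 10 µM was the top concentration. Values are means ± SD of at least three independent experiments.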

[5] = test system: HUVEC; assay: Antiangiogenic activity against FGF2-induced in HUVEC cells assessed as inhibition of morphological change at 10^-2 uM after 18 hrs by capillary-like formation assay; type: functional, cell-based; conditions: Homo sapiens
[6] = test system: HUVEC; assay: Antiangiogenic activity against FGF2-induced in HUVEC cells assessed as inhibition of capillary-like formation at 10^-2 uM after 18 hrs by Matrigel assay; type: functional, cell-based; conditions: Homo sapiens
[7] = test system: HUVEC; assay: Antiangiogenic activity against FGF2-induced HUVEC assessed as inhibition of cell proliferation at 10^-4 uM after 24 hrs; type: functional, cell-based; conditions: Homo sapiens
[8] = test system: HUVEC; assay: Antiangiogenic activity against FGF2-induced in HUVEC cells assessed as inhibition of capillary-like formation at 10^-4 uM after 18 hrs by Matrigel assay; type: functional, cell-based; conditions: Homo sapiens
[9] = test system: Mus musculus; assay: Antiangiogenic activity against FGF2-induced C57/BL6 mouse assessed as inhibition of angiogenesis at 0.01 uM, sc after 7 days by Matrigel plug assay; type: functional, organism-based
In short: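 Matrigel with heparin, with or without FGF-2 200 ng/plug plus test agent 0.01 µM, injected subcutaneously into the dorsal area of C57/BL6 mice. Animals were killed after 7 days. Plugs were removed and steeped overnight at 4 °C in 0.1% Brij-35 in PBS. Hemoglobin content of the plugs was measured.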

[10] = test system: HUVEC; assay: Inhibition of growth factor-induced angiogenesis in HUVEC cells assessed as inhibition of cell migration at 10^-4 uM after 4 hrs by fluorescence microscopy; type: functional, cell-based; conditions: Homo sapiens
[11] = test system: HUVEC; assay: Inhibition of growth factor-induced angiogenesis in HUVEC cells assessed as inhibition of cell migration at 10^-3 uM after 4 hrs by fluorescence microscopy; type: functional, cell-based; conditions: Homo sapiens
[12] = test system: HUVEC; assay: Antiangiogenic activity against FGF2-induced HUVEC assessed as inhibition of cell proliferation at 10^-3 uM after 24 hrs; type: functional, cell-based; conditions: Homo sapiens
[13] = test system: HUVEC; assay: Antiangiogenic activity against FGF2-induced in HUVEC cells assessed as inhibition of morphological change at 10^-3 uM after 18 hrs by capillary-like formation assay; conditions: Homo sapiens
[14] = test system: HUVEC; assay: Antiangiogenic activity against FGF2-induced in HUVEC cells assessed as inhibition of morphological change at 10^-3 uM after 18 hrs by capillary-like formation assay; type: functional, cell-based; conditions: Homo sapiens
[15] = test system: HUVEC; assay: Antiangiogenic activity against FGF2-induced in HUVEC cells assessed as inhibition of capillary-like formation at 10^-3 uM after 18 hrs by Matrigel assay; type: functional, cell-based; conditions: Homo sapiens
[16] = test system: HUVEC; assay: Inhibition of growth factor-induced angiogenesis in HUVEC cells assessed as inhibition of in cell migration at 10^-5 uM after 4 hrs by fluorescence microscopy; type: functional, cell-based; conditions: Homo sapiens
[17] = test system: HUVEC; assay: Antiangiogenic activity against FGF2-induced HUVEC assessed as inhibition of cell proliferation at 10^-5 uM after 24 hrs; type: functional, cell-based; conditions: Homo sapiens
[18] = test system: HUVEC; assay: Antiangiogenic activity against FGF2-induced in HUVEC cells assessed as inhibition of capillary-like formation at 10^-5 uM after 18 hrs by Matrigel assay; type: functional, cell-based; conditions: Homo sapiens

Row | SMILES | inhibition [1] | Activity [2] | IC50 [4] | Activity [5] | Activity [6] | Activity [9] | other results
1 | COc1cccc(-c2cc(O)c3ccc4[nH]ccc4c3n2)c1 | Active | Active | 5.8 µM | – | – | – | Activity [3]: Active
2 | Cc1cc2c(ccc3c(=O)cc(-c4ccccc4)[nH]c32)[nH]1 | – | – | > 10 µM | – | – | – | –
3 | CCn1ccc2c3[nH]c(-c4ccccc4)cc(=O)c3ccc21 | Active | Active | 8.1 µM | inactive | Active | – | –
4 | Oc1cc(-c2ccccc2)nc2c1ccc1[nH]ccc12 | – | Active | 0.043 µM | – | – | Active | Activity [7]: Active; Activity [8]: Active; inhibition [10]: Active
5 | CCOC(=O)CCn1ccc2c3[nH]c(-c4ccccc4)cc(=O)c3ccc21 | Active | Active | 5.7 µM | Active | Active | Active | –
6 | Oc1cc(-c2cccs2)nc2c1ccc1[nH]ccc12 | – | – | > 10 µM | – | – | – | –
7 | O=c1cc(-c2ccc[nH]2)[nH]c2c1ccc1[nH]ccc12 | – | – | > 10 µM | – | – | – | –
8 | O=[N+]([O-])c1cccc(-c2cc(O)c3ccc4[nH]ccc4c3n2)c1 | – | Active | 0.45 µM | – | – | Active | inhibition [11]: Active; Activity [12]: Active; Activity [13]: Active; Activity [14]: Active; Activity [15]: Active
9 | CC[C@]1(O)C[C@@H]2CN(CCc3c([nH]c4ccccc34)[C@@](C(=O)OC)(c3cc4c(cc3OC)N(C)[C@H]3[C@@](O)(C(=O)OC)[C@H](OC(C)=O)[C@]5(CC)C=CCN6CC[C@]43[C@@H]65)C2)C1 [VINBLASTINE] | – | – | 0.049 µM | – | – | – | inhibition [16]: Active; Activity [17]: Active; Activity [18]: Active
10 | O=c1cc(-c2ccccc2)[nH]c2c1ccc1c2ccn1CC1CC1 | Active | Active | 4.2 µM | inactive | Active | Active | –
